In PMC6930011 (Journal of the American Chemical Society, 2019):
Where no end group is shown, it is not given here.

Legend:
human PTHR1 = experiment: cAMP production, GloSensor assay in HEK-293 cells stably expressing human PTHR1; assay type: cell-based; settings: relative to PTH(1-34)-NH2; Figure S2
PTHR1 = assay type: cell-based; settings: HEK293 cells stably expressing HA-tagged PTHR1
hPTHR1 = experiment: Washout assay of cAMP signaling duration; assay type: cell-based, human; settings: excess PTHR1 antagonist (D)Trp^12,Tyr^34-bPTH(7-34) during washout; 1 nM agonist
Summary of the method: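 HEK293 cells stably expressing hPTHR1, with β-arrestin at endogenous levels, were stimulated with 1 nM agonist for a defined period. Agonist was then washed off and cAMP monitored during the ligand-off phase, with excess antagonist present after washout and, in some runs, BA1 added as well. Output was area under curve, normalized to PTH(1-34)-NH2 at 1 nM. Data were mean ± s.e.m. from n = 3–4 independent experiments, compared by one-way ANOVA.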

| Substance | potency in stimulating cAMP production, fold less potent than PTH(1-34)-NH2 (human PTHR1) | co-IP of the PTHR1 and endogenous β-arrestin (PTHR1) | effect of antagonist after washout on duration and extent of cAMP production (hPTHR1) |
| --- | --- | --- | --- |
| Tyr^1-PTH(1-34)-NH2 (YVSEIQLMHNLGKHLNSMERVEWLRKKLQDVHNF-NH2; UniProt P01270 32-65, looked up, variant S1Y) | ~ 5 fold |  |  |
| Trp^1-PTHrP(1-36)-NH2 (WVSEHQLLHDKGKSIQDLRRRFFLHHLIAEIHTAEI-NH2; UniProt P12272 37-72, looked up, variant A1W) | ~ 5 fold |  |  |
| PTH(1-34)-NH2 |  | effectively induced co-IP | only a modest drop |
